Data reported in ChEMBL document CHEMBL4406880, “Design, synthesis, and bioactivity of dihydropyrimidine derivatives as kinesin spindle protein inhibitors” (Bioorg Med Chem, 2019).

How the values were obtained:
Format in all cases: functional
[1] = system: SNB-19; assay: Growth inhibition of human SNB19 cells assessed as growth percentage at 10 uM incubated for 48 hrs by sulforhodamine B assay relative to control; settings: SNB-19, 48 h, read-out: Activity
Summary of the method: (§1)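 NCI-60 single-dose screen. Cells were grown in RPMI 1640 with 5% FBS and 2 mM L-glutamine and plated at 5,000–40,000 cells/well. After an overnight preincubation at 37 °C in 5% CO2, compound was added at a final 10 µM from a DMSO stock, with DMSO/PBS controls. After 48 h, cells were TCA-fixed and stained with 0.4% SRB, and absorbance was read at 515 nm. Growth is given as a percentage of untreated control.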

[2] = system: NCI-H522; assay: Growth inhibition of human NCI-H522 cells assessed as growth percentage at 10 uM incubated for 48 hrs by sulforhodamine B assay relative to control; settings: NCI-H522, 48 h, read-out: Activity
Summary of the method: (§2)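 NCI-60 one-dose screen. Cells in RPMI 1640 with 5% FBS and 2 mM L-glutamine, seeded at 5,000–40,000 cells/well according to doubling time, and preincubated overnight at 37 °C, 5% CO2. A time-zero plate was TCA-fixed at drug addition. Compound from DMSO stock, final 10 µM, 48 h; DMSO vehicle controls. Fixation with TCA, 10% final (16% for suspension cells). SRB stain, Tris solubilization, A515. Result given as % growth versus untreated cells.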

[3] = system: K562; assay: Growth inhibition of human K562 cells assessed as growth percentage at 10 uM incubated for 48 hrs by sulforhodamine B assay relative to control; settings: K562, 48 h, read-out: Activity; summary of the method: as §2
[4] = system: U-251; assay: Growth inhibition of human U251 cells assessed as growth percentage at 10 uM incubated for 48 hrs by sulforhodamine B assay relative to control; settings: U-251, 48 h, read-out: Activity; summary of the method: as §1
[5] = system: SK-MEL-2; assay: Growth inhibition of human SK-MEL-2 cells assessed as growth percentage at 10 uM incubated for 48 hrs by sulforhodamine B assay relative to control; settings: SK-MEL-2, 48 h, read-out: Activity; summary of the method: as §1
[6] = system: LOX IMVI; assay: Growth inhibition of human LOXIMVI cells assessed as growth percentage at 10 uM incubated for 48 hrs by sulforhodamine B assay relative to control; settings: read-out: Activity; summary of the method: as §2
[7] = system: MCF7; assay: Growth inhibition of human MCF7 cells assessed as growth percentage at 10 uM incubated for 48 hrs by sulforhodamine B assay relative to control; settings: MCF7, 48 h, read-out: Activity; summary of the method: as §2
[8] = system: BT-549; assay: Growth inhibition of human BT549 cells assessed as growth percentage at 10 uM incubated for 48 hrs by sulforhodamine B assay relative to control; settings: BT-549, 48 h, read-out: Activity
Summary of the method: (§3)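 NCI-60 one-dose screen: cells in RPMI 1640 with 5% FBS and 2 mM L-glutamine, plated at 5,000–40,000 cells/well and preincubated 24 h at 37 °C, 5% CO2. Compound is added from a DMSO stock to a final 10 µM and incubated 48 h. Cells are TCA-fixed and stained with sulforhodamine B, read at 515 nm. Output is % growth versus untreated control, with a time-zero plate.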

[9] = system: SR; assay: Growth inhibition of human SR cells assessed as growth percentage at 10 uM incubated for 48 hrs by sulforhodamine B assay relative to control; settings: read-out: Activity; summary of the method: as §1
[10] = system: M14; assay: Growth inhibition of human M14 cells assessed as growth percentage at 10 uM incubated for 48 hrs by sulforhodamine B assay relative to control; settings: M14, 48 h, read-out: Activity; summary of the method: as §2
[11] = system: A549; assay: Growth inhibition of human A549/ATCC cells assessed as growth percentage at 10 uM incubated for 48 hrs by sulforhodamine B assay relative to control; settings: A549, 48 h, read-out: Activity; summary of the method: as §3
[12] = system: SK-MEL-5; assay: Growth inhibition of human SK-MEL-5 cells assessed as growth percentage at 10 uM incubated for 48 hrs by sulforhodamine B assay relative to control; settings: SK-MEL-5, 48 h, read-out: Activity; summary of the method: as §1
[13] = system: HCT-15; assay: Growth inhibition of human HCT15 cells assessed as growth percentage at 10 uM incubated for 48 hrs by sulforhodamine B assay relative to control; settings: HCT-15, 48 h, read-out: Activity; summary of the method: as §3
[14] = system: UACC-257; assay: Growth inhibition of human UACC257 cells assessed as growth percentage at 10 uM incubated for 48 hrs by sulforhodamine B assay relative to control; settings: UACC-257, 48 h, read-out: Activity; summary of the method: as §1
[15] = system: Hs-578T; assay: Growth inhibition of human Hs 578T cells assessed as growth percentage at 10 uM incubated for 48 hrs by sulforhodamine B assay relative to control; settings: read-out: Activity; summary of the method: as §2
[16] = system: CCRF-CEM; assay: Growth inhibition of human CCRF-CEM cells assessed as growth percentage at 10 uM incubated for 48 hrs by sulforhodamine B assay relative to control; settings: read-out: Activity; summary of the method: as §3
[17] = system: EKVX; assay: Growth inhibition of human EKVX cells assessed as growth percentage at 10 uM incubated for 48 hrs by sulforhodamine B assay relative to control; settings: read-out: Activity; summary of the method: as §3
[18] = system: OVCAR-4; assay: Growth inhibition of human OVCAR4 cells assessed as growth percentage at 10 uM incubated for 48 hrs by sulforhodamine B assay relative to control; settings: OVCAR-4, 48 h, read-out: Activity; summary of the method: as §2
[19] = system: SF-295; assay: Growth inhibition of human SF295 cells assessed as growth percentage at 10 uM incubated for 48 hrs by sulforhodamine B assay relative to control; settings: SF-295, 48 h, read-out: Activity; summary of the method: as §1
[20] = system: RPMI-8226; assay: Growth inhibition of human RPMI8226 cells assessed as growth percentage at 10 uM incubated for 48 hrs by sulforhodamine B assay relative to control; settings: RPMI-8226, 48 h, read-out: Activity; summary of the method: as §1
[21] = system: MDA-MB-231; assay: Growth inhibition of human MDA-MB-231 cells assessed as growth percentage at 10 uM incubated for 48 hrs by sulforhodamine B assay relative to control; settings: MDA-MB-231, 48 h, read-out: Activity; summary of the method: as §2
[22] = system: SF-539; assay: Growth inhibition of human SF539 cells assessed as growth percentage at 10 uM incubated for 48 hrs by sulforhodamine B assay relative to control; settings: SF-539, 48 h, read-out: Activity; summary of the method: as §1
[23] = system: UACC-62; assay: Growth inhibition of human UACC62 cells assessed as growth percentage at 10 uM incubated for 48 hrs by sulforhodamine B assay relative to control; settings: UACC-62, 48 h, read-out: Activity; summary of the method: as §1
[24] = system: HL-60(TB); assay: Growth inhibition of human HL-60(TB) cells assessed as growth percentage at 10 uM incubated for 48 hrs by sulforhodamine B assay relative to control; settings: HL-60, 48 h, read-out: Activity
Summary of the method: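 NCI-60 single-dose screen. Cells in RPMI 1640 with 5% FBS and 2 mM L-glutamine are plated at 5,000–40,000 cells/well and preincubated overnight at 37 °C, 5% CO2. Compound is added from a DMSO stock at 10 µM final for 48 h. Cells are TCA-fixed (suspension cells 16% final) and stained with SRB. Absorbance is read at 515 nm, and percentage growth is calculated against untreated controls with a time-zero plate.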

| Compound | growth at 10 µM [1] [%] | growth at 10 µM [2] [%] | growth at 10 µM [3] [%] | growth at 10 µM [4] [%] | growth at 10 µM [5] [%] | growth at 10 µM [6] [%] | growth at 10 µM [7] [%] | growth at 10 µM [8] [%] | growth at 10 µM [10] [%] | growth at 10 µM [11] [%] | growth at 10 µM [12] [%] | growth at 10 µM [13] [%] | growth at 10 µM [14] [%] | growth at 10 µM [15] [%] | growth at 10 µM [17] [%] | growth at 10 µM [18] [%] | growth at 10 µM [19] [%] | growth at 10 µM [20] [%] | growth at 10 µM [21] [%] | growth at 10 µM [22] [%] | further results |
| --- | --- | --- | --- | --- | --- | --- | --- | --- | --- | --- | --- | --- | --- | --- | --- | --- | --- | --- | --- | --- | --- |
| COCCOC(=O)C1=C(C)NC(=S)NC1c1ccc2c(c1)OCO2 (racemic) | 100 | 94.3 | 91.8 | 104 | 93 | 101 | 89.6 | 109 | 104 | 101 | 97.6 | 102 | 90.2 | 104 | 105 | 103 | 105 | 105 | 105 | 99.2 | growth at 10 µM [9]: 95.5%; growth at 10 µM [16]: 104%; growth at 10 µM [23]: 102%; growth at 10 µM [24]: 92.1% |
| CC1=C(C(=O)OCC(C)C)C(c2ccc3c(c2)OCO3)NC(=S)N1 (racemic) | 103 | 82.2 | 90.7 | 97.4 | 101 | 96.3 | 98.6 | 95 | 120 | 99 | 92.5 | 100 | 95.6 | 101 | 104 | 103 | 104 | 84 | 118 | 109 | growth at 10 µM [9]: 104%; growth at 10 µM [16]: 101%; growth at 10 µM [23]: 90.3%; growth at 10 µM [24]: 101% |
| COCCOC(=O)C1=C(C)NC(=S)N(C(C)=O)C1c1ccc2c(c1)OCO2 (racemic) | 99.3 | 91.6 | 94.3 | 94.8 | 108 | 97.2 | 102 | 103 | 96.1 | 99.2 | 104 | 103 | 95.3 | 93.7 | 94.1 | 87.6 | 98.5 | 97.7 | 97.8 | 97.6 | growth at 10 µM [23]: 98.2%; growth at 10 µM [24]: 97.8% |
| CC1=C(C(=O)OCc2ccccc2)C(c2ccc3c(c2)OCO3)n2c(nc3ccccc32)N1 (racemic) | 33 to 41.6 | 8 to 26.3 | 13.8 to 25 | 31 to 36.3 | 33 to 47.8 | 34.6 to 38 | 9 to 20.6 | 44 to 50.5 | 28.1 to 35 | 34 to 47.1 | 25.5 to 28 | 23 to 30.4 | 34 to 60.4 | 0.75 to 14 | 42 to 64.4 | 54 to 73.8 | 8 to 20.4 | 39.9 | 64 to 68.6 | 9.94 to 21 | growth at 10 µM [9]: 9.81 to 43%; growth at 10 µM [16]: 24.9 to 31%; growth at 10 µM [23]: 22 to 46.2% |
